Bioassay records: PubChem, Broad Institute
Hits are enriched below; roughly 1.9% of the tested compounds scored in any of these assays.
rRNA inh HTS = selective bacterial rRNA inhibition in E. coli | E. coli WT GFP vs humanized-ribosome RFP mutants, fluorescence, 24 h; active compounds read low; DMSO median 0, no signal -100 | GFP signal change (wild-type ribosome), % (concentration not given with the values) | 1.6% of 350,000 active | AID 720706;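 active means significant combined selectivity score with lowered wild-type GFP, culture density cut under 30%, mutant RFP and density less affected; inactive means any of these conditions unmet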
RAD54 inh = RAD54 (human) branch migration inhibition | AID 602329 | RAD54 Holliday junction branch migration, FAM/BHQ fluorescence | inhibition, % at 10.4 µM | 0.14% of 360,000 active;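 active means mean normalized replicate activity at least 40 and at least half of replicates scoring 40 or more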;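 further: inhibitors cause a drop in the FAM fluorescence signal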
Target sequence (Q92698 whole entry, looked up): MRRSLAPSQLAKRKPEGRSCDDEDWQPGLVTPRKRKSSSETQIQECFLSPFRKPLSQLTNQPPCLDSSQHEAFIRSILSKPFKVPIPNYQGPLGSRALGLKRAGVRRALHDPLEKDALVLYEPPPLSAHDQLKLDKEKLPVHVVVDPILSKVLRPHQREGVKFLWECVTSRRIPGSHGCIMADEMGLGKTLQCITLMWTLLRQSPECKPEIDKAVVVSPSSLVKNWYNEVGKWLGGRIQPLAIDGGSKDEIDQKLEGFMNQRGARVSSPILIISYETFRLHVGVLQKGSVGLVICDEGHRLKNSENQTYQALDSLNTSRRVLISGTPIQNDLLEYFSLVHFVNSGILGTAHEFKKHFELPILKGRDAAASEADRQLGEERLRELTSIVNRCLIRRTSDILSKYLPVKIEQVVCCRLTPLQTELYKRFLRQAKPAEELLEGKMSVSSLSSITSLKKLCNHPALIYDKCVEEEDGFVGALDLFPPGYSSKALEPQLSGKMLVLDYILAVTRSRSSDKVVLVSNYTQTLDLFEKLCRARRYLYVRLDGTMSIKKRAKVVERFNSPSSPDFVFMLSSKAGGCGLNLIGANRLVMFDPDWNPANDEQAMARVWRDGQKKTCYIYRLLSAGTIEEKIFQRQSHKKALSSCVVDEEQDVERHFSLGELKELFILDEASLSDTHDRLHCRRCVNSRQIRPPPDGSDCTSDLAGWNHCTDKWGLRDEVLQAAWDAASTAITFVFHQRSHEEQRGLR
Cneo AK release = causes C. neoformans cell lysis | adenylate kinase release luminescence, 4 h; normalised: neutral wells 0, clomiphene wells 100 | lysis activity, % at 15 µM | 0.2% of 360,000 active;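 active means mean lysis activity across replicates of at least 80%, whatever share of replicates individually reach that level; inactive means mean lysis activity below 80%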
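Assay system: log-phase C. neoformans yeast / Quantity: yeast cell density of 5 × 10^6 cells/mL / Medium: fresh YPD growth medium / Compound: single dose / Timing: static 4 h at 37 °C with compound, 1 h detection / Measured by: adenylate kinase release luminescence / Read-out: lysis from increased AK signal / Benchmarks: Clomiphene as positive lysis control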
RAD52 anneal inh = inhibitors of human RAD52 DNA annealing; P43351; recombinant RAD52 DNA annealing, FRET fluorescence; inhibition, % at 18.7 µM; 0.46% of 360,000 active;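 active means every replicate showing at least 50% inhibition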
PglD DTNB = PglD (C. jejuni) enzyme inhibition; purified PglD enzyme, DTNB colorimetric CoA detection; inhibition, % at 12.5 µM; 0.098% of 360,000 active; in the data active means inhibition above about 16%, passing the limit was not always enough
Hits are given with their value; 0 = inactive; - = not tested or not shown.

SMILES | rRNA inh HTS | RAD54 inh | Cneo AK release | RAD52 anneal inh | PglD DTNB
CCC(=O)N[C@H]1C=C[C@@H](CC(=O)OC)O[C@@H]1CO | 0 | 0 | 88.2 | 0 | 0
CC(=O)N(C)C[C@@H]1Oc2ccc(N(C)C)cc2C(=O)N(C)C[C@@H]1C | 0 | - | - | - | -
O=C(COc1ccc(Cl)cc1Cl)c1ccc[nH]1 | -31 | 0 | 0 | 0 | 0
CN1C(=O)c2cccc3c(S(=O)(=O)N(C)C)ccc1c23 | 0 | 0 | 118 | 0 | 0
Cc1ccc(C(C[N+](=O)[O-])c2c(N)n(C)c(=O)n(C)c2=O)cc1 (configuration not stated) | -24.4 | - | - | 0 | -
CCS(=O)(=O)N1[C@H](CO)[C@@H](c2ccccc2)C12CN(C(=O)C1CC1)C2 | 0 | - | - | 0 | -
CCc1ccc(C(=O)CSc2nc(C)cc(=O)[nH]2)cc1 | -27.3 | - | - | 0 | -
COc1ccc(C2=Nc3ccccc3NC(=O)C2N(C(=O)c2ccnc3ccccc23)c2ccccc2)cc1 (configuration not stated) | -21 | 0 | 0 | 0 | 0
COc1ccc2c3c(n(C)c2c1)[C@H](CO)N(C(=O)c1ccccc1)CC31CN(Cc2ccccc2OC)C1 | 0 | - | - | - | -
COc1cccc(C(=O)NC(=S)Nc2ccccc2N2CCOCC2)c1 | - | 0 | 0 | - | 0
C=CCOc1c(Br)cc(CNn2c(C)n[nH]c2=S)cc1OCC | -31 | 0 | 0 | 0 | 0
C[C@H](CO)N1C[C@H](C)[C@@H](CN(C)S(=O)(=O)c2ccc(Cl)cc2)Oc2c(NS(=O)(=O)c3ccc(F)cc3)cccc2C1=O | 0 | 0 | 127 | 0 | 0
Cc1ccc(SCc2noc(C(=O)NCC3CCCO3)c2C(=O)O)cc1C (configuration not stated) | -23.7 | 0 | 0 | 0 | 0
NNC(=O)c1oc2nc(-c3ccco3)cc(-c3ccco3)c2c1N | -14 | 0 | 0 | 0 | 0
CC(C)CC#Cc1ccc2c(c1)O[C@@H](CN(C)C(=O)C1CC1)[C@H](C)CN([C@@H](C)CO)S2(=O)=O | 0 | - | - | - | -
Cc1cc(CNC(=O)COc2ccc(C)c(C)c2)c2ccccc2n1 | -24.9 | 0 | 0 | 0 | 0
COc1ccc2c3c([nH]c2c1)[C@H](CO)N(S(C)(=O)=O)CC31CCN(Cc2ccccc2)CC1 | 0 | - | - | - | -
Clc1ccc2c(N/N=C/c3ccc(Br)cc3)ccnc2c1 | - | 0 | 0 | 0 | 0
COc1ccc(S(=O)(=O)N2CCCCN3[C@H](CO)[C@H](c4ccc(C5=CCCCC5)cc4)[C@H]3C2)cc1 | - | 0 | 0 | 60 | 0
COc1ccc(-c2cc(C(=O)N(C)Cc3cccc(OC)c3OC)c3ccccc3n2)cc1OC | -28.0 | 0 | 0 | 0 | 0
CCSc1nc2cc(OC)c(OC)cc2c(=O)n1CCc1ccccc1 | - | 0 | 0 | - | 0
CCN(Cc1ccccc1)S(=O)(=O)c1cc(C(=O)c2c(N)n(C)c(=O)n(C)c2=O)ccc1OC | -37 | - | - | 0 | -
O=C(O)c1cccc(S(=O)(=O)NCCC(c2ccccc2)c2ccccc2)c1 | -27.1 | - | - | 0 | -
CC(=O)c1cnn(-c2c(Cl)cc(Cl)cc2Cl)c1C | -22 | 0 | 0 | 0 | 0
O=C(Nc1ccc2c(c1)[C@H]1C[C@H](CC(=O)N3CCOCC3)O[C@@H](CO)[C@H]1O2)c1cccnc1 | 0 | 0 | 0 | 0 | 0
SMILES | rRNA inh HTS | RAD54 inh | Cneo AK release | RAD52 anneal inh | PglD DTNB
C[C@@H]1CN([C@H](C)CO)C(=O)c2cccc(NC(=O)c3ccncc3)c2O[C@H]1CN(C)C(=O)Nc1ccc(C(F)(F)F)cc1 | 0 | 0 | 81.7 | 0 | 0
CCCCN1C(=O)C(O)(CC(=O)c2c(C)n[nH]c2C)c2cc(Br)ccc21 (configuration not stated) | -21.4 | 0 | - | 0 | 0
CCOc1ccc(NC(=S)N2CCC(C(=O)c3ccc(OC)cc3)CC2)cc1 | -13.5 | 0 | 0 | 0 | 0
COc1ccc([C@@H]2CC=CC[C@@H](C)Oc3ccccc3C(=O)N(C)[C@@H](C)C(=O)N2)c(OC)c1 (mixture of isomers) | 0 | - | - | - | -
O=S(=O)(c1cccs1)N1CCCCN2[C@H](C1)[C@H](c1ccc(C3=CCCC3)cc1)[C@@H]2CO | 0 | 0 | 0 | 0 | 0
O=C(NCC[C@H]1CC[C@H](NS(=O)(=O)c2ccc(Cl)cc2)[C@H](CO)O1)c1ccccc1F | 0 | 0 | 0 | 0 | 0
Cn1ccsc1=NC(=O)c1ccc(Cl)cc1 | -27.1 | - | - | 0 | -
COc1ccc(CCNC(=O)c2ccc(-c3ccc([N+](=O)[O-])cc3Cl)o2)cc1 | -22.9 | 0 | 0 | 0 | 0
CCN(CC)c1ccc(/C=N/NC(=O)c2ccco2)c(O)c1 | -39.3 | - | - | 0 | -
O=C(C[C@H]1CC[C@@H]2[C@H](COC[C@@H](O)CN2C(=O)Nc2cccc(F)c2)O1)NCCCN1CCOCC1 | 0 | 0 | 0 | 0 | 0
NS(=O)(=O)c1ccc(NC(=O)CCCC(=O)O)cc1 | 0 | - | - | 0 | -
CCS(=O)(=O)N1CC2(CN(C(=O)CN3CCOCC3)[C@H](CO)c3c2c2ccc(OC)cc2n3C)C1 | 0 | - | - | 0 | -
Cc1ccc(-c2c[n+](CC(=O)Nc3nc(-c4ccccc4)cs3)c3n2CCC3)cc1 | -47 | - | - | 0 | -
CCOC(=O)[C@]12Cc3c(cc(OC)c(OC)c3OC)[C@H]1N(Cc1ccccc1)C(=O)c1cc(OC)ccc12 | 0 | - | - | 0 | -
C[C@@H]1CN([C@@H](C)CO)C(=O)c2cc(NS(=O)(=O)c3cccs3)ccc2O[C@@H]1CN(C)S(=O)(=O)c1ccc(Cl)cc1 | 0 | 0 | 0 | 0 | 0
COc1ccc(NC(=O)N(C)C[C@H]2OCCCC[C@@H](C)Oc3ccc(NC(=O)c4ccccc4)cc3C(=O)N([C@@H](C)CO)C[C@H]2C)cc1 | 0 | 0 | 102 | 0 | 0
Cc1ccc(S(=O)(=O)N2C[C@H](O)COC[C@H]3O[C@H](CC(=O)NCC4CCCCC4)CC[C@@H]32)cc1 | 0 | 0 | 0 | 65 | 0
O=C1Nc2ccccc2/C1=C\C(=O)c1ccccc1 | -19 | 0 | 0 | 0 | 0
CS(=O)(=O)N1C[C@H](O)COC[C@@H]2O[C@@H](CC(=O)NCCc3ccncc3)CC[C@H]21 | 0 | 0 | 0 | 0 | 0
O=C1CC[C@@H](O)CCN1CC[C@H](Sc1ccccc1)c1ccccc1 | -30.7 | 0 | 0 | 0 | 0
Cn1c(N2CCN(C(c3ccccc3)c3ccccc3)CC2)nc2ccccc21 | -26 | 0 | 0 | 0 | 0
CC(Oc1ccccc1)C(=O)Nc1nnc(S(=O)(=O)Nc2ccccc2)s1 (configuration not stated) | -13 | 0 | 0 | 0 | 0
O=C(C[C@@H]1CC[C@H](NC(=O)c2cccnc2)[C@H](CO)O1)NCCN1CCCCC1 | 0 | 0 | 0 | 0 | 0
O=C(C[C@H]1C=C[C@@H](NC(=O)CN2CCOCC2)[C@H](CO)O1)NCc1cccc(F)c1 | 0 | 0 | 0 | 0 | 0
